Activity calls are given as the source filed them. No cut-off for these calls is given here.
Assays:
[1] = tested on: Ribosomal RNA A-site; assay: Displacement of F-NEO from Escherichia coli rRNA-A site after 10 to 20 mins by fluorescence assay relative to NEO; type: nucleic-acid assay; parameters: concentration or dose not given beside the values
Procedure, shortened: (§1)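 100 nM F-NEO:A-site complex in 10 mM HEPES, 50 mM NaCl, 0.04 mM EDTA, pH 7.0, mixed with ligand and incubated 10-20 min at room temperature. Fluorescence read at ex 485/em 525 nm, in duplicate. Percent binding was computed from the intensities of ligand-treated complex, complex without ligand, and complex with neomycin.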

[2] = tested on: Ribosomal RNA A-site; assay: Displacement of F-NEO from human cytosolic rRNA-A site after 10 to 20 mins by fluorescence assay relative to NEO; type: nucleic-acid assay; parameters: concentration or dose not given beside the values; procedure, shortened: as §1
[3] = tested on: Ribosomal RNA A-site; assay: Displacement of F-NEO from human mitochondrial rRNA-A site after 10 to 20 mins by fluorescence assay relative to NEO; type: nucleic-acid assay; parameters: concentration or dose not given beside the values; procedure, shortened: as §1
[4] = species: Homo sapiens; assay: Displacement of F-NEO from human mitochondrial rRNA-A site C1410U mutant after 10 to 20 mins by fluorescence assay relative to NEO; parameters: concentration or dose not given beside the values; procedure, shortened: as §1
[5] = species: Homo sapiens; assay: Displacement of F-NEO from human mitochondrial rRNA-A site A1490G mutant after 10 to 20 mins by fluorescence assay relative to NEO; procedure, shortened: as §1
[6] = tested on: Ribosomal RNA A-site; assay: Displacement of F-NEO from Escherichia coli rRNA-A site after 10 to 20 mins by fluorescence assay; type: nucleic-acid assay
Procedure, shortened: (§2)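 A 100 nM F-NEO:A-site RNA complex in 10 mM HEPES, 50 mM NaCl, 0.04 mM EDTA, pH 7.0 was titrated with 2-fold dilutions of ligand from 20 to 0.009 μM, or from 60 or 40 μM for weaker ligands. Incubated 10-20 min at room temperature, fluorescence read at ex 485/em 525 nm. IC50 from dose-response curve fit.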

[7] = biological target: Ribosomal RNA A-site; assay: Displacement of F-NEO from human cytosolic rRNA-A site after 10 to 20 mins by fluorescence assay; type: nucleic-acid assay; procedure, shortened: as §2
[8] = biological target: Ribosomal RNA A-site; assay: Displacement of F-NEO from human mitochondrial rRNA-A site after 10 to 20 mins by fluorescence assay; type: nucleic-acid assay; procedure, shortened: as §2
[9] = Displacement of F-NEO from human mitochondrial rRNA-A site C1410U mutant after 10 to 20 mins by fluorescence assay; procedure, shortened: as §2
[10] = tested on: Staphylococcus aureus; assay: Antibacterial activity against NEO-sensitive Staphylococcus aureus 25923 at 6.25 uM after 15 to 20 hrs by CLSI protocol based microdilution assay relative to control; type: functional
Procedure, shortened: (§3)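 Single-concentration screen at 6.25 μM against exponential-phase cultures, in duplicate, with NEO as reference. Enterococcus was grown in BHI broth, M. smegmatis in TS broth with 0.05% Tween 80, and all other strains in TS broth. The 1% DMSO water vehicle was added to broth (background) and culture (growth control). Incubation was 37 °C, humidified, 15-20 h. Result is percent growth inhibition.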

[11] = tested on: Staphylococcus aureus; assay: Antibacterial activity against NEO-sensitive Staphylococcus aureus harboring NorA mutant at 6.25 uM after 15 to 20 hrs by CLSI protocol based microdilution assay relative to control; type: functional
Procedure, shortened: (§4)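 Exponential-phase cultures were exposed to 6.25 μM compound in duplicate with neomycin as reference, at 37 °C in a humidified incubator for 15-20 h. Broth and culture controls received sterile water with 1% DMSO. Percent growth inhibition was calculated against the growth and background controls.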

[12] = tested on: Staphylococcus aureus; assay: Antibacterial activity against methicillin-resistant Staphylococcus aureus 33591 at 6.25 uM after 15 to 20 hrs by CLSI protocol based microdilution assay relative to control; type: functional; procedure, shortened: as §4
[13] = tested on: Staphylococcus aureus; assay: Antibacterial activity against methicillin-resistant Staphylococcus aureus A960649 at 6.25 uM after 15 to 20 hrs by CLSI protocol based microdilution assay relative to control; type: functional; procedure, shortened: as §4
[14] = tested on: Staphylococcus aureus; assay: Antibacterial activity against methicillin-resistant Staphylococcus aureus M0602 at 6.25 uM after 15 to 20 hrs by CLSI protocol based microdilution assay relative to control; type: functional; procedure, shortened: as §4
[15] = tested on: Streptococcus pyogenes; assay: Antibacterial activity against NEO-resistant Streptococcus pyogenes C203 at 6.25 uM after 15 to 20 hrs by CLSI protocol based microdilution assay relative to control; type: functional; procedure, shortened: as §4
[16] = tested on: Enterococcus faecalis; assay: Antibacterial activity against NEO-intermediate sensitive Enterococcus faecalis ATCC 29212 at 6.25 uM after 15 to 20 hrs by CLSI protocol based microdilution assay relative to control; type: functional; procedure, shortened: as §3
[17] = tested on: Enterococcus faecium; assay: Antibacterial activity against NEO-intermediate sensitive Enterococcus faecium BM4105-RF at 6.25 uM after 15 to 20 hrs by CLSI protocol based microdilution assay relative to control; type: functional; procedure, shortened: as §3
[18] = tested on: Mycolicibacterium smegmatis; assay: Antibacterial activity against NEO-sensitive Mycobacterium smegmatis at 6.25 uM after 15 to 20 hrs by CLSI protocol based microdilution assay relative to control; type: functional; procedure, shortened: as §3
[19] = tested on: Bacillus anthracis; assay: Antibacterial activity against NEO-sensitive Bacillus anthracis BA852 at 6.25 uM after 15 to 20 hrs by CLSI protocol based microdilution assay relative to control; type: functional; procedure, shortened: as §4
[20] = tested on: Listeria monocytogenes; assay: Antibacterial activity against NEO-sensitive Listeria monocytogenes ATCC 19115 at 6.25 uM after 15 to 20 hrs by CLSI protocol based microdilution assay relative to control; type: functional; procedure, shortened: as §3
[21] = tested on: Escherichia coli; assay: Antibacterial activity against NEO-sensitive Escherichia coli ATCC 25922 at 6.25 uM after 15 to 20 hrs by CLSI protocol based microdilution assay relative to control; type: functional; procedure, shortened: as §3
[22] = tested on: Escherichia coli; assay: Antibacterial activity against NEO-sensitive Escherichia coli harboring TolC mutant at 6.25 uM after 15 to 20 hrs by CLSI protocol based microdilution assay relative to control; type: functional; procedure, shortened: as §4
[23] = tested on: Acinetobacter baumannii; assay: Antibacterial activity against NEO-sensitive Acinetobacter baumannii ATCC 19606 at 6.25 uM after 15 to 20 hrs by CLSI protocol based microdilution assay relative to control; type: functional, ATCC 19606 = CIP 70.34 = JCM 6841; procedure, shortened: as §3
[24] = tested on: Pseudomonas aeruginosa; assay: Antibacterial activity against NEO-resistant Pseudomonas aeruginosa 27853 at 6.25 uM after 15 to 20 hrs by CLSI protocol based microdilution assay relative to control; type: functional; procedure, shortened: as §4
[25] = tested on: Klebsiella oxytoca; assay: Antibacterial activity against NEO-sensitive Klebsiella oxytoca HM-625 at 6.25 uM after 15 to 20 hrs by CLSI protocol based microdilution assay relative to control; type: functional; procedure, shortened: as §3
[26] = Antibacterial activity against NEO-sensitive Enterobacter cloacae 13047 at 6.25 uM after 15 to 20 hrs by CLSI protocol based microdilution assay relative to control; type: functional, Enterobacter cloacae subsp. cloacae, ATCC 13047; procedure, shortened: as §3
[27] = tested on: Klebsiella pneumoniae; assay: Antibacterial activity against Klebsiella pneumoniae NR-151410 at 6.25 uM after 15 to 20 hrs by CLSI protocol based microdilution assay relative to control; type: functional; procedure, shortened: as §3
[28] = Inhibition of Eis (unknown origin)
[29] = Inhibition of AAC(3)-4 (unknown origin)
[30] = Inhibition of AAC(6')-1e (unknown origin)
[31] = Inhibition of AAC(2')-1c (unknown origin)
[32] = Inhibition of APH(3')-1a (unknown origin)
[33] = Inhibition of APH(2\")-1a (unknown origin)

| SMILES | inhibition [1] | inhibition [2] | inhibition [3] | inhibition [4] | inhibition [5] | IC50 [6] | IC50 [7] | IC50 [8] | IC50 [9] | Activity [10] | Activity [11] | Activity [12] | Activity [13] | Activity [14] | Activity [15] | Activity [16] | Activity [17] | Activity [18] | Activity [19] | Activity [20] | also measured |
| --- | --- | --- | --- | --- | --- | --- | --- | --- | --- | --- | --- | --- | --- | --- | --- | --- | --- | --- | --- | --- | --- |
| NC[C@@H]1O[C@H](O[C@H]2[C@@H](O)[C@H](O[C@@H]3[C@@H](O)[C@H](N)C[C@H](N)[C@H]3O[C@H]3O[C@H](CN)[C@@H](O)[C@H](O)[C@H]3N)O[C@@H]2CSCCNC(=O)Cc2ccc3ccc4cccc5ccc2c3c45)[C@H](N)[C@@H](O)[C@@H]1O | 101% | 114% | 102% | 103% | 102% | 95 nM | 97 nM | 90 nM | 70 nM | 48% | 60% | 0% | 7% | 32% | inactive | 20% | 15% | 43% | 100% | 52% | Activity [21]: 0%; Activity [22]: 100%; Activity [23]: 6%; Activity [24]: 0%; Activity [25]: 16%; Activity [26]: 5%; Activity [27]: 23%; inhibition [28]: Active; inhibition [29]: Active; inhibition [30]: Active; inhibition [31]: Active; inhibition [32]: Active; inhibition [33]: Active |
| NC[C@@H]1O[C@H](O[C@H]2[C@@H](O)[C@H](O[C@@H]3[C@@H](O)[C@H](N)C[C@H](N)[C@H]3O[C@H]3O[C@H](CN)[C@@H](O)[C@H](O)[C@H]3N)O[C@@H]2CNC(=O)Cc2ccc3ccc4cccc5ccc2c3c45)[C@H](N)[C@@H](O)[C@@H]1O | 33% | 38% | 47% | 73% | 22% | 303 nM | 375 nM | 339 nM | 274 nM | 30% | inactive | 27% | 15% | inactive | inactive | 12% | 0% | 38% | inactive | inactive | Activity [21]: 7%; Activity [22]: inactive; Activity [23]: 6%; Activity [24]: 19%; Activity [25]: 5%; Activity [26]: 0%; Activity [27]: 10%; inhibition [28]: Active; inhibition [29]: Active; inhibition [30]: Active; inhibition [31]: Active; inhibition [32]: Active; inhibition [33]: Active |
